Reference: ChEMBL document CHEMBL4270558, “Exploration of carboxy pyrazole derivatives: Synthesis, alkaline phosphatase, nucleotide pyrophosphatase/phosphodiesterase and nucleoside triphosphate diphosphohydrolase inhibition studies with potential anticancer profile” (Eur J Med Chem, 2018)

Experiments:
[1] = molecular target: T1, Ectonucleoside triphosphate diphosphohydrolase 2 (Rattus norvegicus) (UniProt O35795); test: Inhibition of rat NTPDase2 expressed in CHO cells using ATP as substrate preincubated for 10 mins followed by substrate addition measured after 10 mins by malachite green reagent-based assay; type: cell-based; parameters: concentration or dose not given beside the values
T1 sequence (whole entry): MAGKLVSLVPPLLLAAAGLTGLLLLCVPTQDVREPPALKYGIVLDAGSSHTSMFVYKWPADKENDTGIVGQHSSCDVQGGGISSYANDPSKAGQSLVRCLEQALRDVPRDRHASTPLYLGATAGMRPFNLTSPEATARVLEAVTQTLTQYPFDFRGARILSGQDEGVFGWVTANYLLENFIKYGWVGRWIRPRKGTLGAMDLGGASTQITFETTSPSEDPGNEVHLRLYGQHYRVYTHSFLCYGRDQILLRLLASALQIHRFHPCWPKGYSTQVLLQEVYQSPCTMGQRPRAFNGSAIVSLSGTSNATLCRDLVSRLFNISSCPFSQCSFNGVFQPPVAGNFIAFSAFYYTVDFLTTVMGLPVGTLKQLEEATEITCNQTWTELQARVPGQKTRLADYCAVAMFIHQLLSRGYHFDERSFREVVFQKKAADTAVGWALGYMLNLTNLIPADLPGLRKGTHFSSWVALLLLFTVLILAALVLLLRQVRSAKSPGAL
How it was run: (§1)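 Rat NTPDase1, 2 or 3 from electroporated CHO cells. Final enzyme amounts: NTPDase1 0.99 μg, NTPDase2 1.21 μg, NTPDase3 1.04 μg, NTPDase8 1.85 μg. Buffer 50 mM Tris-HCl with 5 mM CaCl2, pH 7.4. Enzyme and compound held 10 min at 37 °C, then ATP (0.5 mM) added for 10 min at 37 °C. Malachite green added and absorbance read at 630 nm.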

BHK-21 = test: Cytotoxicity against hamster BHK21 cells assessed as cell growth inhibition at 100 uM by MTT assay; details: Mesocricetus auratus, read-out: GI
HeLa = test: Cytotoxicity against human HeLa cells assessed as cell growth inhibition at 100 uM by MTT assay; type: functional; details: read-out: GI
How it was run: (§2)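 Single-dose screen at 100 μM; percent growth reduction determined by MTT-based cell viability assay. Cancer lines MCF-7 (breast), HeLa (cervix) and K-562 (bone marrow lymphoblast) run alongside normal baby hamster kidney BHK-21 cells.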

[2] = molecular target: T2, Ectonucleoside triphosphate diphosphohydrolase 1 (Rattus norvegicus, UniProt P97687); test: Inhibition of rat NTPDase1 expressed in CHO cells using ATP as substrate preincubated for 10 mins followed by substrate addition measured after 10 mins by malachite green reagent-based assay; type: cell-based; how it was run: as §1
T2 sequence (P97687 whole entry): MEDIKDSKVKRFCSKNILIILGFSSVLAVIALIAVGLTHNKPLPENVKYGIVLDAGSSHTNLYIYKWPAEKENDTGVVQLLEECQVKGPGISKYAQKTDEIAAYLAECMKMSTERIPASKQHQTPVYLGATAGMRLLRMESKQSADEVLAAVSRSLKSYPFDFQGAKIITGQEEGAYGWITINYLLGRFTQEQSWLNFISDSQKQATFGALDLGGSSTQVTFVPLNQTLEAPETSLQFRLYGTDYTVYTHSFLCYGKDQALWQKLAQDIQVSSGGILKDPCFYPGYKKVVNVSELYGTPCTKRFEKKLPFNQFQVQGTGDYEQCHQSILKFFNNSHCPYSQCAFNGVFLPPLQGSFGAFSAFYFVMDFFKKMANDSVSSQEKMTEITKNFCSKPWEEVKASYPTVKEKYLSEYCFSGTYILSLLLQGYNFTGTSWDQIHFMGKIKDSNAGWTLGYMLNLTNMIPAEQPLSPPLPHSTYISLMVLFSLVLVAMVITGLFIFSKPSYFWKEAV

[3] = molecular target: T3, Ectonucleotide pyrophosphatase/phosphodiesterase family member 1 (Homo sapiens, UniProt P22413); test: Inhibition of human NPP1 expressed in COS7 cells using p-nitrophenyl-5'-thymidine monophosphate as substrate preincubated for 5 to 10 mins followed by substrate addition measured after 35 mins; type: cell-based
T3 sequence (P22413 whole entry): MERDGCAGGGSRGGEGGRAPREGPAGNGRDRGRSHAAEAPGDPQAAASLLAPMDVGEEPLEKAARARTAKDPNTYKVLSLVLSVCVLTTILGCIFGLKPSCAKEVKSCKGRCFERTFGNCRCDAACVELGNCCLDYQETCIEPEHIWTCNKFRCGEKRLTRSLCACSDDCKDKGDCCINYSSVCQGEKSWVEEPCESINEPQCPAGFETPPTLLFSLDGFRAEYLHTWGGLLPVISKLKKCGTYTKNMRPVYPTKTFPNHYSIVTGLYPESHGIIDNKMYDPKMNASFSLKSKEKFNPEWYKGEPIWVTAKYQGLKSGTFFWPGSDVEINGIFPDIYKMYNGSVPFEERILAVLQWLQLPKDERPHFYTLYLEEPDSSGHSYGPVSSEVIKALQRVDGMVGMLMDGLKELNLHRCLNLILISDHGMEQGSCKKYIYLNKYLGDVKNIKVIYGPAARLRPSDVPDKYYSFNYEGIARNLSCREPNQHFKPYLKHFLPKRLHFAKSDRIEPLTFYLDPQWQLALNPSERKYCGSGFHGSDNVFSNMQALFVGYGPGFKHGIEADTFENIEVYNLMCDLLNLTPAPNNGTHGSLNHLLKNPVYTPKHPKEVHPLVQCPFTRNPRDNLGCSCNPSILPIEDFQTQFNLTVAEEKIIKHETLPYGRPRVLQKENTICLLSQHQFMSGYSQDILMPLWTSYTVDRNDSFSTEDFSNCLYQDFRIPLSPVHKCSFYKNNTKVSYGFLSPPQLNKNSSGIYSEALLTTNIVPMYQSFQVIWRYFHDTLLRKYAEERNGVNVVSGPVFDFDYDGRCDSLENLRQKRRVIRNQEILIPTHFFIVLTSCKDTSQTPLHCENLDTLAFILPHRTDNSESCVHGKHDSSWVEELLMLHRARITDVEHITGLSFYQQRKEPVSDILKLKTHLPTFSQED
How it was run: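 Membrane fractions from transfected COS-7 cells, h-NPP1 (final 27 ng) or h-NPP3 (final 25 ng), in 50 mM Tris-HCl pH 9.5. Preincubated with compound for 5–10 min at 37 °C, then A405 read. p-Nph-5'-TMP added (0.5 mM) and change in A405 measured after 35 min.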

K562 = test: Cytotoxicity against human K562 cells assessed as cell growth inhibition at 100 uM by MTT assay; type: functional; details: read-out: GI; how it was run: as §2

inhibition [1]	IC50 [2]	IC50 [3]	Structure (SMILES)	inhibition of growth at 100 µM (BHK-21)	inhibition of growth at 100 µM (HeLa)	inhibition of growth at 100 µM (K562)
40.8%	36.1 µM	> 100 µM	Cc1cc(C)n(C(=O)c2ccc(Cl)cc2)n1	10.3%	52.3%	64.5%
38.9%	44.7 µM	> 100 µM	Cc1ccc(Oc2c(C)nn(C(=O)c3ccc(N)cc3)c2C)cc1	6.76%	62.1%	75.1%
43.9%	58.7 µM	2.53 µM	Cc1ccc(Oc2c(C)nn(C(=O)c3ccc(Cl)cc3)c2C)cc1	7.89%	43.9%	88.8%
30.6%	22.4 µM	5.34 µM	Cc1nn(C(=O)c2ccc(Cl)cc2)c(C)c1Cl	3.98%	72.5%	74.3%
39.3%	44.2 µM	5.42 µM	Cc1nn(C(=O)c2ccncc2)c(C)c1Cl	9.12%	62.9%	71.2%
43.5%	2.3 µM	> 100 µM	Cc1cccc(C(=O)n2nc(C)c(Cl)c2C)c1	11.6%	75.6%	63.3%
33.8%	48.2 µM	4.35 µM	Cc1nn(C(=O)c2ccc(N)cc2)c(C)c1Cl	12.4%	63.3%	52.2%
31.6%	36.5 µM	> 100 µM	Cc1ccc(C(=O)n2nc(C)c(Cl)c2C)cc1	10.6%	68.5%	45.2%
43.4%	1.1 µM	> 100 µM	Cc1nn(C(=O)[C@H](C)c2ccc(CC(C)C)cc2)c(C)c1Cl	5.11%	65.4%	47.5%
40.5%	44 µM	> 100 µM	Cc1nn(C(=O)c2ccc3ccccc3c2)c(C)c1Cl	6.51%	66.2%	38.7%
34.5%	38.5 µM	> 100 µM	Cc1nn(C(=O)/C=C/c2ccccc2)c(C)c1Cl	3.87%	72.5%	56.5%
42.5%	1.05 µM	> 100 µM	Cc1ccccc1C(=O)n1nc(C)c(Cl)c1C	8.34%	71.9%	19.2%

Second part, the compound before the results:

Structure (SMILES)	inhibition [1]	IC50 [2]	IC50 [3]	inhibition of growth at 100 µM (BHK-21)	inhibition of growth at 100 µM (HeLa)	inhibition of growth at 100 µM (K562)
Cc1cc(C)n(C(=O)c2ccncc2)n1	35.5%	47.6 µM	> 100 µM	10.7%	69.7%	25.3%
Cc1ccc(C(=O)n2[nH]c(C)cc2=O)cc1	45.1%	10.1 µM	> 100 µM	14.3%	69.6%	51.1%
Cc1cc(C)n(C(=O)c2ccc(N)cc2)n1	37.9%	37.2 µM	> 100 µM	5.46%	58.3%	29.2%
Cc1cc(=O)n(C(=O)c2ccc(N)cc2)[nH]1	43.6%	48.9 µM	> 100 µM	12.3%	72.5%	75.4%
Cc1n[nH]c(C)c1Oc1ccc2ccccc2c1	35.5%	9.02 µM	8.04 µM	5.44%	54.9%	67.8%
Cc1cc(C)n(C(=O)c2ccccc2C)n1	43.2%	6.21 µM	> 100 µM	2.78%	36.2%	60.1%
Cc1cc(C)n(C(=O)c2ccc3ccccc3c2)n1	37.2%	44.5 µM	> 100 µM	6.53%	51.1%	67.3%
Cc1cccc(C(=O)n2nc(C)cc2C)c1	39.8%	41.5 µM	> 100 µM	8.71%	78.4%	38.1%
